DDE Tn6 FP inh = DD(E)-Tn6 binding inhibition, primary FP screen; AID 720509; inhibition, % at 8.3 µM; P02675; hit rate 0.21% among 370,000; Fibrin DD(E) TRITC-Tn6 fluorescence polarization displacement;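 active = inhibition above a per-campaign cutoff: mean of compounds within control limits plus 3 SD, cut at about 15% in these data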;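 also: 0% = median of all compound wells on the plate and 100% = blocking peptide control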
Target sequence (P02675 whole entry, looked up): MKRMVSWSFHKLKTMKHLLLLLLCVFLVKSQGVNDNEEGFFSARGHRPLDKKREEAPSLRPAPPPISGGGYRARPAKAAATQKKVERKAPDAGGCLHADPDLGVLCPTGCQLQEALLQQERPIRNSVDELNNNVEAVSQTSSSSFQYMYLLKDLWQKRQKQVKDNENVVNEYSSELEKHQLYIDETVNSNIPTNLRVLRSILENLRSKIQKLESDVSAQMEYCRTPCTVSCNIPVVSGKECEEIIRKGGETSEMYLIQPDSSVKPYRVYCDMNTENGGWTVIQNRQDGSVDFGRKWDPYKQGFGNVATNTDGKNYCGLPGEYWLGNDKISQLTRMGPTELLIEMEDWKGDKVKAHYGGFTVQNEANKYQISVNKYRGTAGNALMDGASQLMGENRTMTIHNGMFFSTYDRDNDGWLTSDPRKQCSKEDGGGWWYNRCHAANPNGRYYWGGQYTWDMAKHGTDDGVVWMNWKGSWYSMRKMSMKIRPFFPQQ
MT1-MMP act inh = blocks activation of human MT1-MMP; hit rate 0.061% among 360,000; GFP/RFP ratio change, % at 20 µM; HT1080 RFP-PRO-GFP cells, GFP/RFP ratio fluorescence, overnight; percent of plate control window, DMSO zero; P50281;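 active = GFP/RFP ratio change of at least 30% with cell ATP level not reduced by more than half and red fluorescence within 50% of control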
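Test system: HT1080 cells expressing an RFP-PRO-GFP fluorescent reporter construct / Compound dosing: single-point 20 µM compound, 1% DMSO / Schedule: cells overnight before dosing, compound overnight, 37 °C, 5% CO2 / Evaluation: GFP/RFP fluorescence ratio / Control set: DMSO and RFP-L50D-GFP cell wells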
PolyA inh = inhibitors of polyadenylation in S. cerevisiae. S. cerevisiae SKY197-pL101 polyadenylation reporter, beta-gal luminescence; efflux-impaired pdr1/pdr3 knockout yeast; score 100 = 6 SD above DMSO. activity score, % at 12 µM. hit rate 0.02% among 300,000;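 active = lowest replicate activity score at least 50, where 100 means six control SD above control mean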;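 also: yeast exposed to compound for 9 h at 30 °C; higher score means more reporter readthrough which indicates perturbed polyadenylation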
SKN-1 block = blocks SKN-1 activity in C. elegans. C. elegans VP596 Pgst-4::GFP/RFP ratio, acrylamide-induced, 24 h. inhibition, % at 21.8 µM. hit rate 0.49% among 360,000. AID 624304;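 active = interference check ratio from 0.5 to 1.5 plus GFP to RFP signal ratio inhibition reaching or exceeding a fixed threshold, cut at about 30% in these data, passing the limit was not always enough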
DAGLB inhibitor = diacylglycerol lipase beta (human) inhibition. hit rate 0.059% among 340,000. HEK293T DAGLB membrane lysate, EnzChek fluorogenic substrate. Q8NCG7. inhibition, % at 5.17 µM. AID 504411; in the data active = inhibition above about 34%;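 also: 0% = enzyme with vehicle and 100% = wells lacking enzyme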
Tn7 DDE FP = DD(E)-Tn7 binding inhibition, primary FP screen; FP displacement of FITC-Tn7 peptide from fibrin DD(E); 0% = median of compound wells per plate; inhibition, % at 8.3 µM; hit rate 0.13% among 370,000; AID 720508;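 active = inhibition above the mean of compounds falling within the control limits plus 3 SD of them, cut at about 14% in these data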;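 also: 0% = plate median of compound wells and 100% = 10 µM Aha-Tn7 peptide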
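Test system – human fibrin DD(E) · Times – 10 min preincubation, 3 h with tracer, room temperature · Detection – fluorescence polarization of the labelled Tn7 tracer · Measure – percent inhibition normalized to high-control wells · Benchmarks – high control wells with 10 µM unlabelled Aha-Tn7 peptide (full inhibition) · Repeats – singlicate testing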
DDE Tn6 FP ctr = DD(E)-Tn6 binding inhibition, counter-screen. shares compounds with DDE Tn6 FP inh. Fibrin DD(E), TRITC-Tn6 fluorescence polarization displacement; 0% = median of compound wells, not DMSO. inhibition, % at 8.3 µM. hit rate 2% among 680;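 active = inhibition above the mean of test compounds lying between the control limits plus 3 SD of those, cut at about 14% in these data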;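 also: 0% = median of compound wells and 100% = wells with Aha-Tn7 blocking peptide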
Tn6 DDE conf = DD(E)-Tn6 binding inhibition, FP confirmation | FP displacement of TRITC-Tn6 peptide from DD(E); 0% = per-plate median of test wells | shares compounds with DDE Tn6 FP inh | inhibition, % at 8.3 µM | hit rate 10% among 680 | AID 720631;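 active = inhibition above the mean of compounds lying within the control limits plus 3 SD, cut at about 16% in these data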;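 also: 100% = high control wells holding a competing inhibitor peptide at 10 µM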
* hit, by the source's call; · = no result shown. Only some compounds are listed: those with a hit (about 0.9% of all), similar ones and a draw of the others.

SMILES	DDE Tn6 FP inh	MT1-MMP act inh	PolyA inh	SKN-1 block	DAGLB inhibitor	Tn7 DDE FP	DDE Tn6 FP ctr	Tn6 DDE conf
CCCn1c(N)c(C(c2ccc(C(=O)OC)cc2)N2CCN(c3ccccc3)CC2)c(=O)[nH]c1=O (centres undefined)	-1	3	22	-6	0	2	·	·
CCNc1ccccc1CP(=O)(c1ccccc1)c1ccccc1O (centres undefined)	21*	·	9	·	·	10	4	-9
Cc1ccc(CNC(=O)O[C@H]2CC[C@@]34CCCN3C(=O)CCC[C@H]4C2)cc1	1	·	·	·	·	-5	·	·
CCN(Cc1nc2cc(Cl)ccc2c(=O)[nH]1)C(=O)c1cc(C2CC2)nn1-c1ccccc1	16*	-5	·	-5	1	-5	-1	-16
Cc1ccccc1NC(=S)NCc1ccc2c(c1)cc(C)n2C	20*	-5	0	24	3	9	3	-5
O=C(CN[C@@H](Cc1c[nH]c2ccccc12)C(=O)NCCc1c[nH]c2ccccc12)NC1CCCCC1	5	·	·	·	·	-1	·	·
Nc1nc(-c2ccc(Cl)cc2)cs1	-3	·	·	·	·	-5	·	·
C/C=C/C(=O)N1CC2(CC(c3cccc(NC(=O)/C(C)=C/C)c3)=NO2)C[C@H]1C(N)=O (some centres undefined)	17*	-2	-6	3	-3	10	-1	3
c1ccc(-c2ccc(C3CCCN3)cc2)cc1 (centres undefined)	16*	2	-11	12	-5	3	0	-2
C[C@@]12C(C[C@H](O)[C@@]34C[C@@H](CCC13)[C@@H](CO)C4=O)[C@](C)(C(=O)O)CC[C@@H]2O (some centres undefined)	21*	-2	·	9	·	6	-3	-9
CC(NCc1cccnc1)c1ccccc1 (centres undefined)	16*	0	-8	-2	-4	7	0	3
COc1ccc(NCc2nnc(SCC(=O)NCc3ccco3)n2-c2ccccc2OC)cc1	17*	-1	19	-5	0	-7	-3	-4
Cc1nnc2sc(-c3cccc4ccccc34)nn12	17*	-2	-5	-7	0	-1	-7	-10
CN(C)c1ccc(N=Nc2ccccc2C(=O)OCC(=O)N2CCCC2)cc1	2	27	-10	11	27	1	·	·
CC(C)OC(=O)n1c(=S)oc2ccccc21	-4	9	-12	1	2	8	·	·
COc1ccccc1-n1c(SCC(=O)NC2CCS(=O)(=O)C2)nc2ccccc2c1=O (centres undefined)	15*	2	·	-4	-3	2	7	4
C[C@H]1COc2cc(F)ccc2S(=O)(=O)N1C	3	·	·	·	·	-7	·	·
C=CCNC(=S)N(C)[C@H]1C[C@H]2c3[nH]c4cccc(-c5cccc(F)c5)c4c3CCN2C(=O)[C@H]1[C@H](C)O	0	·	·	·	·	3	·	·
CCOC1OC(=O)C(Cl)=C1Nc1ccc(C)cc1C (centres undefined)	4	-1	6	1	-1	-3	·	·
CC(C1CC1)N(Cc1ccccc1)C(=O)NC(=O)c1ccccc1 (centres undefined)	18*	4	28	4	2	0	0	1
CC(=O)Nc1ccc(C(=O)CSc2nnc(-c3ccc(O)cc3)n2CC2CCCO2)cc1 (centres undefined)	-2	15	4	3	-1	6	·	·
CC(C)c1ccc(N2C(=O)/C(=C/N(C)C)SC2=S)cc1	43*	-21	2	33	2	5	-7	4
CC1CCc2c(sc(NC(=O)Cn3nc(C(F)(F)F)c4c3CCCCC4)c2C#N)C1 (centres undefined)	17*	-2	6	3	-2	2	9	7
O=C(CN1C2CCCC1CC(NC(=O)C1CCCCC1)C2)NCc1ccc(F)cc1 (centres undefined)	16*	-1	-21	2	-3	-3	1	-3
Cn1c(=O)cc2c3c(c(N4CCCCC4)ccc31)C(=O)c1ccccc1-2	59*	26	-12	73	·	5	2	23*
SMILES	DDE Tn6 FP inh	MT1-MMP act inh	PolyA inh	SKN-1 block	DAGLB inhibitor	Tn7 DDE FP	DDE Tn6 FP ctr	Tn6 DDE conf
OCCCc1nc2n(n1)C(c1cccs1)C=C(c1ccc(Br)cc1)N2 (centres undefined)	·	·	23	·	·	·	·	·
O=C(N/N=C/c1cccnc1)C(=O)N1CCCCCC1	15*	2	10	-13	-7	7	-3	-4
CCCC(NC(=O)CNC(=O)C(C)(C)C)C(=O)O (centres undefined)	16*	-2	14	2	-1	3	3	2
CCCCCCCCN1C(=O)[C@@H](CC(=O)NCCc2ccccc2OC)C[C@@]2(C(=O)OC)C1=C[C@H](C(C)C)O[C@@H]2C1CC1	-8	·	·	·	·	-7	·	·
CC(C)N1CCc2c(sc(NC(=O)C(F)(F)F)c2-c2nc3ccccc3s2)C1	3	·	·	·	·	2	·	·
Cc1cc(C)n2c(Nc3c(C)cccc3C)c(-c3ccccn3)nc2n1	16*	-8	·	23	·	6	4	2
O=C(NCC(c1ccccc1)c1ccccc1)[C@H](Cc1ccccc1)NC1(C(=O)NC2CCCCC2)CCCCCC1	3	·	·	·	·	1	·	·
CCCCc1ccc2nc(NC(=O)c3ccco3)sc2c1	-5	·	·	·	·	-1	·	·
CCC1(C)Cc2ccccc2-c2nc(NCCO)n(-c3ccccc3)c(=O)c21 (centres undefined)	5	0	1	17	-1	12	·	·
C(=N\N1CCN(Cc2ccccc2)CC1)/c1ccc(-c2ccccc2)cc1	2	1	-2	0	-6	4	·	·
Cn1nnnc1Sc1ncnc2scc(-c3cnc(N)nc3)c12	-8	·	·	·	·	-3	·	·
COc1ccccc1C(=O)NC(=O)COC(=O)c1ccc(NC(=O)CC#N)cc1	18*	6	0	-2	0	2	3	-1
CN(C)N1C(N)=C(C#N)C(c2ccc3c(c2)OCO3)C2=C1CCCC2=O (centres undefined)	15*	-4	-26	-1	0	6	0	-3
COc1cccc2cc(-c3n[nH]c(=S)n3C)oc12	18*	2	-16	-2	2	3	0	-18
O=C(Nc1ccncc1)c1cc(C2CCCCN2C(=O)CCc2ccccc2)on1 (centres undefined)	15*	-3	·	17	·	-3	4	-1
